Experimental data reported in ChEMBL document CHEMBL4689842, “EUbOPEN Chemogenomics Library wave 1” (2021).

System: U2OS
Test: Multiplex assay against U2OS
Assay type: toxicity, cell-based
Settings: human
In short: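 Four dyes were applied at seeding to live cells: Hoechst33342, BioTracker Green Microtubule Cytoskeleton Dye, MitoTracker Red and Annexin V Alexa Fluor 680. Imaging after compound addition used a CQ1 microscope at 37°C and 5% CO2. CellPathfinder machine-learning gating then sorted cells into Hoechst high-intensity objects or normal cells, normal cells into healthy, pyknosed or fragmented nuclei, and pyknosed cells into mitotic or apoptotic, with tubulin, mitochondrial-mass and membrane-permeability phenotypes given as per cents of healthy-nucleus cells.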

[1] = 12 h, 1 µM, compound concentration 1 uM, replicate 1
[2] = 12 h, 1 µM, compound concentration 1 uM, replicate 2
[3] = 12 h, 10 µM, compound concentration 10 uM, replicate 1
[4] = 12 h, 10 µM, compound concentration 10 uM, replicate 2
[5] = 24 h, 1 µM, compound concentration 1 uM, replicate 1
[6] = 24 h, 1 µM, compound concentration 1 uM, replicate 2
[7] = 24 h, 10 µM, compound concentration 10 uM, replicate 1
[8] = 24 h, 10 µM, compound concentration 10 uM, replicate 2
[9] = 48 h, 1 µM, compound concentration 1 uM, replicate 1
[10] = 48 h, 1 µM, compound concentration 1 uM, replicate 2
[11] = 48 h, 10 µM, compound concentration 10 uM, replicate 1
[12] = 48 h, 10 µM, compound concentration 10 uM, replicate 2

Cl.O=C(O)c1cc(-c2ccc(C3CCNCC3)cc2)c2ccc(-c3ccc(C(F)(F)F)cc3)cc2c1
Population Apoptotic (%) [1]: 25%
Population Fragmented Nuclei (%) [1]: 16%
Population Healthy Nuclei (%) [1]: 67%
Population Hoechst High Intensity Objects (%) [1]: 7%
Population Membrane Permeable-Phenotype (%) [1]: 8%
Population Mitochondria Different-Phenotype (%) [1]: 9%
Population Mitotic Cells (%) [1]: 74%
Population Normal (%) [1]: 92%
Population Pyknosed Nuclei (%) [1]: 16%
Population Tubulin-Different-Phenotype (%) [1]: 15%
Total Cell Count [1]: 201
Population Apoptotic (%) [2]: 50%
Population Fragmented Nuclei (%) [2]: 11%
Population Healthy Nuclei (%) [2]: 83%
Population Hoechst High Intensity Objects (%) [2]: 5%
Population Membrane Permeable-Phenotype (%) [2]: 3%
Population Mitochondria Different-Phenotype (%) [2]: 16%
Population Mitotic Cells (%) [2]: 50%
Population Normal (%) [2]: 94%
Population Pyknosed Nuclei (%) [2]: 5%
Population Tubulin-Different-Phenotype (%) [2]: 36%
Total Cell Count [2]: 60
Population Apoptotic (%) [3]: 41%
Population Healthy Nuclei (%) [3]: 74%
Population Hoechst High Intensity Objects (%) [3]: 2%
Population Membrane Permeable-Phenotype (%) [3]: 5%
Population Mitochondria Different-Phenotype (%) [3]: 17%
Population Mitotic Cells (%) [3]: 58%
Population Normal (%) [3]: 97%
Population Pyknosed Nuclei (%) [3]: 11%
Population Tubulin-Different-Phenotype (%) [3]: 14%
Total Cell Count [3]: 181
Population Apoptotic (%) [4]: 60%
Population Fragmented Nuclei (%) [4]: 14%
Population Healthy Nuclei (%) [4]: 64%
Population Hoechst High Intensity Objects (%) [4]: 14%
Population Membrane Permeable-Phenotype (%) [4]: 10%
Population Mitochondria Different-Phenotype (%) [4]: 13%
Population Mitotic Cells (%) [4]: 40%
Population Normal (%) [4]: 85%
Population Pyknosed Nuclei (%) [4]: 21%
Population Tubulin-Different-Phenotype (%) [4]: 23%
Total Cell Count [4]: 38
Population Apoptotic (%) [5]: 35%
Population Healthy Nuclei (%) [5]: 81%
Population Hoechst High Intensity Objects (%) [5]: 7%
Population Membrane Permeable-Phenotype (%) [5]: 3%
Population Mitotic Cells (%) [5]: 64%
Population Normal (%) [5]: 92%
Population Pyknosed Nuclei (%) [5]: 6%
Population Tubulin-Different-Phenotype (%) [5]: 12%
Total Cell Count [5]: 249
Population Apoptotic (%) [6]: 20%
Population Fragmented Nuclei (%) [6]: 11%
Population Healthy Nuclei (%) [6]: 79%
Population Hoechst High Intensity Objects (%) [6]: 3%
Population Membrane Permeable-Phenotype (%) [6]: 4%
Population Mitochondria Different-Phenotype (%) [6]: 9%
Population Mitotic Cells (%) [6]: 80%
Population Normal (%) [6]: 96%
Population Pyknosed Nuclei (%) [6]: 9%
Population Tubulin-Different-Phenotype (%) [6]: 30%
Total Cell Count [6]: 62
Population Apoptotic (%) [7]: 41%
Population Fragmented Nuclei (%) [7]: 13%
Population Healthy Nuclei (%) [7]: 72%
Population Hoechst High Intensity Objects (%) [7]: 4%
Population Membrane Permeable-Phenotype (%) [7]: 4%
Population Mitochondria Different-Phenotype (%) [7]: 12%
Population Mitotic Cells (%) [7]: 58%
Population Normal (%) [7]: 95%
Population Pyknosed Nuclei (%) [7]: 13%
Population Tubulin-Different-Phenotype (%) [7]: 13%
Total Cell Count [7]: 227
Population Apoptotic (%) [8]: 61%
Population Fragmented Nuclei (%) [8]: 17%
Population Healthy Nuclei (%) [8]: 61%
Population Hoechst High Intensity Objects (%) [8]: 8%
Population Membrane Permeable-Phenotype (%) [8]: 7%
Population Mitochondria Different-Phenotype (%) [8]: 5%
Population Mitotic Cells (%) [8]: 38%
Population Normal (%) [8]: 91%
Population Pyknosed Nuclei (%) [8]: 20%
Population Tubulin-Different-Phenotype (%) [8]: 16%
Total Cell Count [8]: 56
Population Apoptotic (%) [9]: 17%
Population Fragmented Nuclei (%) [9]: 9%
Population Healthy Nuclei (%) [9]: 81%
Population Hoechst High Intensity Objects (%) [9]: 3%
Population Membrane Permeable-Phenotype (%) [9]: 1%
Population Mitochondria Different-Phenotype (%) [9]: 17%
Population Mitotic Cells (%) [9]: 82%
Population Normal (%) [9]: 96%
Population Pyknosed Nuclei (%) [9]: 9%
Population Tubulin-Different-Phenotype (%) [9]: 12%
Total Cell Count [9]: 359
Population Apoptotic (%) [10]: 33%
Population Fragmented Nuclei (%) [10]: 6%
Population Healthy Nuclei (%) [10]: 89%
Population Hoechst High Intensity Objects (%) [10]: 2%
Population Membrane Permeable-Phenotype (%) [10]: 4%
Population Mitochondria Different-Phenotype (%) [10]: 11%
Population Mitotic Cells (%) [10]: 66%
Population Normal (%) [10]: 97%
Population Pyknosed Nuclei (%) [10]: 3%
Population Tubulin-Different-Phenotype (%) [10]: 32%
Total Cell Count [10]: 95
Population Apoptotic (%) [11]: 45%
Population Fragmented Nuclei (%) [11]: 12%
Population Healthy Nuclei (%) [11]: 65%
Population Hoechst High Intensity Objects (%) [11]: 5%
Population Membrane Permeable-Phenotype (%) [11]: 5%
Population Mitochondria Different-Phenotype (%) [11]: 7%
Population Mitotic Cells (%) [11]: 54%
Population Normal (%) [11]: 94%
Population Pyknosed Nuclei (%) [11]: 21%
Population Tubulin-Different-Phenotype (%) [11]: 14%
Total Cell Count [11]: 332
Population Apoptotic (%) [12]: 75%
Population Fragmented Nuclei (%) [12]: 17%
Population Healthy Nuclei (%) [12]: 66%
Population Hoechst High Intensity Objects (%) [12]: 10%
Population Membrane Permeable-Phenotype (%) [12]: 13%
Population Mitochondria Different-Phenotype (%) [12]: 13%
Population Mitotic Cells (%) [12]: 25%
Population Normal (%) [12]: 89%
Population Pyknosed Nuclei (%) [12]: 16%
Population Tubulin-Different-Phenotype (%) [12]: 21%
Total Cell Count [12]: 80
